Source: ChEMBL document CHEMBL4689842, “EUbOPEN Chemogenomics Library wave 1” (2021)

Tested on: HEK-293T
Experiment: Multiplex assay against HEK293T;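 for Population Tubulin-Different-Phenotype (%): share of the cells with healthy nuclei that show this phenotype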
Assay type: toxicity, cell-based
Details: human
Procedure, shortened: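 At seeding, live cells were stained with Hoechst33342, BioTracker Green Microtubule Cytoskeleton Dye, MitoTracker Red and Annexin V Alexa Fluor 680. After compound addition they were imaged on a CQ1 microscope at 37°C and 5% CO2, and CellPathfinder machine-learning gating sorted them into Hoechst high-intensity objects or normal cells, with normal cells further split into healthy, pyknosed or fragmented nuclei and pyknosed cells into mitotic or apoptotic. Tubulin, mitochondrial-mass and membrane-permeability phenotypes are given as per cents of cells with healthy nuclei.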

[1] = 12 h, 1 µM, compound concentration 1 uM, replicate 1
[2] = 12 h, 1 µM, compound concentration 1 uM, replicate 2
[3] = 12 h, 10 µM, compound concentration 10 uM, replicate 1
[4] = 12 h, 10 µM, compound concentration 10 uM, replicate 2
[5] = 24 h, 1 µM, compound concentration 1 uM, replicate 1
[6] = 24 h, 1 µM, compound concentration 1 uM, replicate 2
[7] = 24 h, 10 µM, compound concentration 10 uM, replicate 1
[8] = 24 h, 10 µM, compound concentration 10 uM, replicate 2
[9] = 48 h, 1 µM, compound concentration 1 uM, replicate 1
[10] = 48 h, 1 µM, compound concentration 1 uM, replicate 2
[11] = 48 h, 10 µM, compound concentration 10 uM, replicate 1
[12] = 48 h, 10 µM, compound concentration 10 uM, replicate 2

Structure (SMILES): CN1C2CCC1CC(OC(c1ccc(F)cc1)c1ccc(F)cc1)C2.Cl (stereo unspecified)
- Population Apoptotic (%) [1]: 50%
- Population Fragmented Nuclei (%) [1]: 12%
- Population Healthy Nuclei (%) [1]: 27%
- Population Hoechst High Intensity Objects (%) [1]: 12%
- Population Membrane Permeable-Phenotype (%) [1]: 2%
- Population Mitochondria Different-Phenotype (%) [1]: 84%
- Population Mitotic Cells (%) [1]: 50%
- Population Normal (%) [1]: 87%
- Population Pyknosed Nuclei (%) [1]: 60%
- Population Tubulin-Different-Phenotype (%) [1]: 58%
- Total Cell Count [1]: 303
- Population Apoptotic (%) [2]: 18%
- Population Fragmented Nuclei (%) [2]: 2%
- Population Healthy Nuclei (%) [2]: 43%
- Population Hoechst High Intensity Objects (%) [2]: 3%
- Population Membrane Permeable-Phenotype (%) [2]: 18%
- Population Mitochondria Different-Phenotype (%) [2]: 35%
- Population Mitotic Cells (%) [2]: 81%
- Population Normal (%) [2]: 96%
- Population Pyknosed Nuclei (%) [2]: 54%
- Population Tubulin-Different-Phenotype (%) [2]: 56%
- Total Cell Count [2]: 252
- Population Apoptotic (%) [3]: 80%
- Population Fragmented Nuclei (%) [3]: 9%
- Population Healthy Nuclei (%) [3]: 25%
- Population Hoechst High Intensity Objects (%) [3]: 13%
- Population Membrane Permeable-Phenotype (%) [3]: 1%
- Population Mitochondria Different-Phenotype (%) [3]: 100%
- Population Mitotic Cells (%) [3]: 19%
- Population Normal (%) [3]: 86%
- Population Pyknosed Nuclei (%) [3]: 65%
- Population Tubulin-Different-Phenotype (%) [3]: 98%
- Total Cell Count [3]: 280
- Population Apoptotic (%) [4]: 63%
- Population Fragmented Nuclei (%) [4]: 3%
- Population Healthy Nuclei (%) [4]: 21%
- Population Hoechst High Intensity Objects (%) [4]: 6%
- Population Membrane Permeable-Phenotype (%) [4]: 2%
- Population Mitochondria Different-Phenotype (%) [4]: 92%
- Population Mitotic Cells (%) [4]: 36%
- Population Normal (%) [4]: 93%
- Population Pyknosed Nuclei (%) [4]: 74%
- Population Tubulin-Different-Phenotype (%) [4]: 95%
- Total Cell Count [4]: 201
- Population Apoptotic (%) [5]: 48%
- Population Fragmented Nuclei (%) [5]: 15%
- Population Healthy Nuclei (%) [5]: 19%
- Population Hoechst High Intensity Objects (%) [5]: 14%
- Population Membrane Permeable-Phenotype (%) [5]: 10%
- Population Mitochondria Different-Phenotype (%) [5]: 76%
- Population Mitotic Cells (%) [5]: 51%
- Population Normal (%) [5]: 85%
- Population Pyknosed Nuclei (%) [5]: 64%
- Total Cell Count [5]: 295
- Population Apoptotic (%) [6]: 22%
- Population Fragmented Nuclei (%) [6]: 4%
- Population Healthy Nuclei (%) [6]: 49%
- Population Hoechst High Intensity Objects (%) [6]: 1%
- Population Membrane Permeable-Phenotype (%) [6]: 12%
- Population Mitochondria Different-Phenotype (%) [6]: 35%
- Population Mitotic Cells (%) [6]: 77%
- Population Normal (%) [6]: 98%
- Population Pyknosed Nuclei (%) [6]: 46%
- Population Tubulin-Different-Phenotype (%) [6]: 64%
- Total Cell Count [6]: 305
- Population Apoptotic (%) [7]: 79%
- Population Fragmented Nuclei (%) [7]: 16%
- Population Healthy Nuclei (%) [7]: 13%
- Population Hoechst High Intensity Objects (%) [7]: 20%
- Population Membrane Permeable-Phenotype (%) [7]: 3%
- Population Mitochondria Different-Phenotype (%) [7]: 100%
- Population Mitotic Cells (%) [7]: 20%
- Population Normal (%) [7]: 79%
- Population Pyknosed Nuclei (%) [7]: 70%
- Population Tubulin-Different-Phenotype (%) [7]: 96%
- Total Cell Count [7]: 292
- Population Apoptotic (%) [8]: 88%
- Population Fragmented Nuclei (%) [8]: 3%
- Population Healthy Nuclei (%) [8]: 28%
- Population Hoechst High Intensity Objects (%) [8]: 7%
- Population Membrane Permeable-Phenotype (%) [8]: 1%
- Population Mitochondria Different-Phenotype (%) [8]: 96%
- Population Mitotic Cells (%) [8]: 11%
- Population Normal (%) [8]: 92%
- Population Pyknosed Nuclei (%) [8]: 67%
- Population Tubulin-Different-Phenotype (%) [8]: 86%
- Total Cell Count [8]: 190
- Population Apoptotic (%) [9]: 47%
- Population Fragmented Nuclei (%) [9]: 20%
- Population Healthy Nuclei (%) [9]: 21%
- Population Hoechst High Intensity Objects (%) [9]: 19%
- Population Membrane Permeable-Phenotype (%) [9]: 7%
- Population Mitochondria Different-Phenotype (%) [9]: 53%
- Population Mitotic Cells (%) [9]: 52%
- Population Normal (%) [9]: 80%
- Population Pyknosed Nuclei (%) [9]: 58%
- Population Tubulin-Different-Phenotype (%) [9]: 67%
- Total Cell Count [9]: 329
- Population Apoptotic (%) [10]: 11%
- Population Fragmented Nuclei (%) [10]: 4%
- Population Healthy Nuclei (%) [10]: 77%
- Population Hoechst High Intensity Objects (%) [10]: 2%
- Population Membrane Permeable-Phenotype (%) [10]: 15%
- Population Mitochondria Different-Phenotype (%) [10]: 15%
- Population Mitotic Cells (%) [10]: 89%
- Population Normal (%) [10]: 97%
- Population Pyknosed Nuclei (%) [10]: 18%
- Population Tubulin-Different-Phenotype (%) [10]: 52%
- Total Cell Count [10]: 565
- Population Apoptotic (%) [11]: 78%
- Population Fragmented Nuclei (%) [11]: 21%
- Population Healthy Nuclei (%) [11]: 8%
- Population Hoechst High Intensity Objects (%) [11]: 21%
- Population Membrane Permeable-Phenotype (%) [11]: 0%
- Population Mitochondria Different-Phenotype (%) [11]: 100%
- Population Mitotic Cells (%) [11]: 21%
- Population Normal (%) [11]: 78%
- Population Pyknosed Nuclei (%) [11]: 69%
- Population Tubulin-Different-Phenotype (%) [11]: 95%
- Total Cell Count [11]: 285
- Population Apoptotic (%) [12]: 75%
- Population Fragmented Nuclei (%) [12]: 9%
- Population Healthy Nuclei (%) [12]: 55%
- Population Hoechst High Intensity Objects (%) [12]: 10%
- Population Membrane Permeable-Phenotype (%) [12]: 1%
- Population Mitochondria Different-Phenotype (%) [12]: 96%
- Population Mitotic Cells (%) [12]: 24%
- Population Normal (%) [12]: 89%
- Population Pyknosed Nuclei (%) [12]: 34%
- Population Tubulin-Different-Phenotype (%) [12]: 85%
- Total Cell Count [12]: 207
